Data as given in ChEMBL document CHEMBL1151705, “Novel azalides derived from 16-membered macrolides. Part II: Isolation of the linear 9-formylcarboxylic acid and its sequential macrocyclization with an amino alcohol or an azidoamine” (2008).
In brackets after ≈: the same amount, converted by molar mass.

How the values were obtained:
Format in all cases: functional
Streptococcus pneumoniae [1] = test: Antimicrobial activity against Streptococcus pneumoniae 10 expressing mefA after 20 hrs by agar dilution method; conditions: Streptococcus pneumoniae, 20 h; read-out: MIC
Procedure, shortened: (§1)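 Streptococci, H. influenzae and M. catarrhalis were precultured on blood agar plates. Suspensions of about 10⁶ CFU/ml were inoculated onto sensitivity disk agar supplemented with 5% horse blood and incubated at 37 °C for 20 h. MIC was read as the lowest drug concentration with no visible growth.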

Streptococcus pneumoniae [2] = test: Antimicrobial activity against drug-susceptible Streptococcus pneumoniae DP1 Type1 after 20 hrs by agar dilution method; conditions: Streptococcus pneumoniae, 20 h; read-out: MIC; procedure, shortened: as §1
Staphylococcus aureus [3] = test: Antimicrobial activity against drug-susceptible Staphylococcus aureus 209P JC-1 after 20 hrs by agar dilution method; conditions: Staphylococcus aureus, 209P, 20 h; read-out: MIC
Procedure, shortened: (§2)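 Agar dilution MIC. S. aureus seed culture was grown in sensitivity test broth. Cell suspension (about 10⁶ CFU/ml) was inoculated onto sensitivity disk agar with 5% horse blood and incubated at 37 °C for 20 h. MIC was the lowest drug concentration that prevented visible growth.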

Streptococcus pneumoniae [4] = test: Antimicrobial activity against Streptococcus pneumoniae 6 constitutively expressing ermB after 20 hrs by agar dilution method; conditions: Streptococcus pneumoniae, 20 h; read-out: MIC; procedure, shortened: as §1
Streptococcus pneumoniae [5] = test: Antimicrobial activity against Streptococcus pneumoniae 8 expressing inducible ermB after 20 hrs by agar dilution method; conditions: Streptococcus pneumoniae, 20 h; read-out: MIC; procedure, shortened: as §1
Streptococcus pneumoniae [6] = test: Antimicrobial activity against drug-susceptible Streptococcus pneumoniae 3 after 20 hrs by agar dilution method; conditions: Streptococcus pneumoniae, 20 h; read-out: MIC; procedure, shortened: as §1
Staphylococcus aureus [7] = test: Antimicrobial activity against Staphylococcus aureus 4 constitutively expressing ermA after 20 hrs by agar dilution method; procedure, shortened: as §2
Streptococcus pneumoniae [8] = test: Antimicrobial activity against drug-susceptible Streptococcus pneumoniae 2 after 20 hrs by agar dilution method; conditions: Streptococcus pneumoniae, 20 h; read-out: MIC; procedure, shortened: as §1
Moraxella catarrhalis [9] = test: Antimicrobial activity against drug-susceptible Moraxella catarrhalis 2 after 20 hrs by agar dilution method; conditions: Moraxella catarrhalis, 20 h; read-out: MIC; procedure, shortened: as §1
Streptococcus pneumoniae [10] = test: Antimicrobial activity against Streptococcus pneumoniae 5 constitutively expressing ermB/mefA after 20 hrs by agar dilution method; conditions: Streptococcus pneumoniae, 20 h; read-out: MIC; procedure, shortened: as §1
Haemophilus influenzae [11] = test: Antimicrobial activity against drug-susceptible Haemophilus influenzae 4 after 20 hrs by agar dilution method; conditions: Haemophilus influenzae, 20 h; read-out: MIC; procedure, shortened: as §1
Haemophilus influenzae [12] = test: Antimicrobial activity against drug-susceptible Haemophilus influenzae 3 after 20 hrs by agar dilution method; conditions: Haemophilus influenzae, 20 h; read-out: MIC; procedure, shortened: as §1
Streptococcus pneumoniae [13] = test: Antimicrobial activity against Streptococcus pneumoniae 7 expressing inducible ermB after 20 hrs by agar dilution method; conditions: Streptococcus pneumoniae, 20 h; read-out: MIC; procedure, shortened: as §1
Streptococcus pyogenes [14] = test: Antimicrobial activity against Streptococcus pyogenes 3 expressing mefA after 20 hrs by agar dilution method; conditions: Streptococcus pyogenes, 20 h; read-out: MIC; procedure, shortened: as §1
Staphylococcus aureus [15] = test: Antimicrobial activity against drug-susceptible Staphylococcus aureus 2 after 20 hrs by agar dilution method; conditions: Staphylococcus aureus, 20 h; read-out: MIC; procedure, shortened: as §2
Staphylococcus aureus [16] = test: Antimicrobial activity against Staphylococcus aureus 5 expressing inducible ermB after 20 hrs by agar dilution method; conditions: Staphylococcus aureus, 20 h; read-out: MIC; procedure, shortened: as §2
Staphylococcus aureus [17] = test: Antimicrobial activity against drug-susceptible Staphylococcus aureus 3 after 20 hrs by agar dilution method; conditions: Staphylococcus aureus, 20 h; read-out: MIC; procedure, shortened: as §2
Streptococcus pneumoniae [18] = test: Antimicrobial activity against Streptococcus pneumoniae 9 expressing mefA after 20 hrs by agar dilution method; conditions: Streptococcus pneumoniae, 20 h; read-out: MIC; procedure, shortened: as §1
Streptococcus pyogenes [19] = test: Antimicrobial activity against Streptococcus pyogenes 2 constitutively expressing ermB after 20 hrs by agar dilution method; procedure, shortened: as §1
Streptococcus pyogenes [20] = test: Antimicrobial activity against drug-susceptible Streptococcus pyogenes 1 after 20 hrs by agar dilution method; conditions: Streptococcus pyogenes, 20 h; read-out: MIC; procedure, shortened: as §1
Haemophilus influenzae [21] = test: Antimicrobial activity against drug-susceptible Haemophilus influenzae 1 after 20 hrs by agar dilution method; conditions: Haemophilus influenzae, 20 h; read-out: MIC; procedure, shortened: as §1
Haemophilus influenzae [22] = test: Antimicrobial activity against drug-susceptible Haemophilus influenzae 2 after 20 hrs by agar dilution method; conditions: Haemophilus influenzae, 20 h; read-out: MIC; procedure, shortened: as §1
Streptococcus pneumoniae [23] = test: Antimicrobial activity against Streptococcus pneumoniae 4 constitutively expressing ermB after 20 hrs by agar dilution method; conditions: Streptococcus pneumoniae, 20 h; read-out: MIC; procedure, shortened: as §1
Moraxella catarrhalis [24] = test: Antimicrobial activity against drug-susceptible Moraxella catarrhalis 1 after 20 hrs by agar dilution method; conditions: Moraxella catarrhalis, 20 h; read-out: MIC; procedure, shortened: as §1
Staphylococcus aureus [25] = test: Antimicrobial activity against Staphylococcus aureus 6 expressing inducible ermB after 20 hrs by agar dilution method; procedure, shortened: as §2

Row | MIC (Streptococcus pneumoniae [1]) [µg/mL] | MIC (Streptococcus pneumoniae [2]) [µg/mL] | MIC (Staphylococcus aureus [3]) [µg/mL] | MIC (Streptococcus pneumoniae [4]) [µg/mL] | MIC (Streptococcus pneumoniae [5]) [µg/mL] | MIC (Streptococcus pneumoniae [6]) [µg/mL] | MIC (Staphylococcus aureus [7]) [µg/mL] | MIC (Streptococcus pneumoniae [8]) [µg/mL] | MIC (Moraxella catarrhalis [9]) [µg/mL] | MIC (Streptococcus pneumoniae [10]) [µg/mL] | MIC (Haemophilus influenzae [11]) [µg/mL] | MIC (Haemophilus influenzae [12]) [µg/mL] | MIC (Streptococcus pneumoniae [13]) [µg/mL] | MIC (Streptococcus pyogenes [14]) [µg/mL] | MIC (Staphylococcus aureus [15]) [µg/mL] | MIC (Staphylococcus aureus [16]) [µg/mL] | MIC (Staphylococcus aureus [17]) [µg/mL] | MIC (Streptococcus pneumoniae [18]) [µg/mL] | MIC (Streptococcus pyogenes [19]) [µg/mL] | MIC (Streptococcus pyogenes [20]) [µg/mL] | SMILES | further results
1 | 0.06 (≈ 0.0642 µM) | 0.03 (≈ 0.0321 µM) | 0.5 (≈ 0.535 µM) | > 128 | 4 (≈ 4.28 µM) | 0.06 (≈ 0.0642 µM) | > 128 | 0.06 (≈ 0.0642 µM) | 1 (≈ 1.07 µM) | > 128 | 8 (≈ 8.55 µM) | 16 (≈ 17.1 µM) | 2 (≈ 2.14 µM) | 0.5 (≈ 0.535 µM) | 1 (≈ 1.07 µM) | 0.25 (≈ 0.267 µM) | 0.25 (≈ 0.267 µM) | 0.06 (≈ 0.0642 µM) | > 128 | 0.13 (≈ 0.139 µM) | CCOC(=O)[C@H]1[C@H](C)O[C@@H](O[C@H]2[C@H](N(C)C)[C@@H](O)[C@H](O[C@H]3[C@@H](CC=O)C[C@@H](C)[C@@H](O)CN(C)CCC[C@H](C/C=C/c4ccccc4)OC(=O)C[C@@H](OC(=O)CC)[C@@H]3OC)O[C@@H]2C)C[C@@]1(C)O | MIC (Haemophilus influenzae [21]): 64 µg/mL (≈ 68.4 µM); MIC (Haemophilus influenzae [22]): 8 µg/mL (≈ 8.55 µM); MIC (Streptococcus pneumoniae [23]): 128 µg/mL (≈ 137 µM); MIC (Moraxella catarrhalis [24]): 1 µg/mL (≈ 1.07 µM); MIC (Staphylococcus aureus [25]): 0.5 µg/mL (≈ 0.535 µM)
2 | 0.015 (≈ 0.0152 µM) | < 0.008 | 0.13 (≈ 0.132 µM) | 128 (≈ 130 µM) | 4 (≈ 4.05 µM) | < 0.008 | > 128 | 0.015 (≈ 0.0152 µM) | 1 (≈ 1.01 µM) | 128 (≈ 130 µM) | 8 (≈ 8.1 µM) | 8 (≈ 8.1 µM) | 4 (≈ 4.05 µM) | 0.13 (≈ 0.132 µM) | 0.25 (≈ 0.253 µM) | 0.13 (≈ 0.132 µM) | 0.13 (≈ 0.132 µM) | 0.015 (≈ 0.0152 µM) | > 128 | 0.015 (≈ 0.0152 µM) | CCOC(=O)[C@H]1[C@H](C)O[C@@H](O[C@H]2[C@H](N(C)C)[C@@H](O)[C@H](O[C@H]3[C@@H](CC=O)C[C@@H](C)[C@@H](O)CN(C)CCC[C@H](CCCc4cnc5ccccc5c4)OC(=O)C[C@@H](OC(=O)CC)[C@@H]3OC)O[C@@H]2C)C[C@@]1(C)O | MIC (Haemophilus influenzae [21]): 32 µg/mL (≈ 32.4 µM); MIC (Haemophilus influenzae [22]): 2 µg/mL (≈ 2.02 µM); MIC (Streptococcus pneumoniae [23]): 128 µg/mL (≈ 130 µM); MIC (Moraxella catarrhalis [24]): 1 µg/mL (≈ 1.01 µM); MIC (Staphylococcus aureus [25]): 0.25 µg/mL (≈ 0.253 µM)
